What all share (type): functional
The test system of one test is Pseudomonas aeruginosa. Description: Antibacterial activity against Pseudomonas aeruginosa ATCC BAA-427 by broth microdilution method. An outline of the steps: (§1)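 Bacteria were tested by the NCCLS method in Mueller Hinton broth, with gentamicin and norfloxacin as reference drugs.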
In general terms: In broth dilution the organism is exposed to a series of concentrations in liquid medium.

Test [1] has as its system Staphylococcus aureus. Description: Antibacterial activity against Staphylococcus aureus ATCC 25923 by broth microdilution method.
Another test deals with Plasmodium falciparum. In words: Antimalarial activity against chloroquine-sensitive Plasmodium falciparum 3D7 after 72 hrs by SYBR Green-1 staining based fluorescence assay. Conditions: 3D7, 72 h.
Another test deals with Klebsiella pneumoniae. Description: Antibacterial activity against Klebsiella pneumoniae ATCC 27736 by broth microdilution method. An outline of the steps: as §1
Test [2] has as its system Trichophyton mentagrophytes. In words: Anti-fungal activity against Trichophyton mentagrophytes after 48 hrs by broth microdilution method.
A further test relates to Escherichia coli. Description: Antibacterial activity against Escherichia coli ATCC 9637 by broth microdilution method. Conditions: W. An outline of the steps: as §1
A further test concerns Sporothrix schenckii. Description: Anti-fungal activity against Sporothrix schenckii after 48 hrs by broth microdilution method.
A further test has as its system Cryptococcus neoformans. In words: Anti-fungal activity against Cryptococcus neoformans after 48 hrs by broth microdilution method.
The next test relates to Candida albicans. Description: Anti-fungal activity against Candida albicans after 48 hrs by broth microdilution method.
The test system of test [3] is Staphylococcus aureus. In words: Antibacterial activity against methicillin-resistant Staphylococcus aureus ATCC 700699 by broth microdilution method. Conditions: Mu50.
Test [4] deals with Staphylococcus aureus. Description: Antibacterial activity against Staphylococcus aureus ATCC 29213 by broth microdilution method.
In the next test the test system is Candida parapsilosis. Description: Anti-fungal activity against Candida parapsilosis ATCC 22019 after 48 hrs by broth microdilution method. Conditions: Lodderomyces parapsilosis, ATCC 22019, 48 h.
The subject of the next test is Aspergillus fumigatus. In words: Anti-fungal activity against Aspergillus fumigatus after 48 hrs by broth microdilution method.

≈ marks a conversion by molar mass, not a printed value. Some results are limits rather than exact numbers.

The source of these data is ChEMBL document CHEMBL3994637, “Broad spectrum anti-infective properties of benzisothiazolones and the parallels in their anti-bacterial and anti-fungal effects” (Bioorg Med Chem Lett, 2017).

One may read the IC50 as the midpoint of a concentration-inhibition curve. Read a low IC50 as greater potency. Broadly, the MIC is the lowest concentration that inhibits growth of the organism.

On to `O=c1c2ccccc2sn1CCn1sc2ccccc2c1=O`, for which the IC50 was over 50 mg/L in the test with Pseudomonas aeruginosa; 4.1 mg/L (≈ 12.5 µM) with Staphylococcus aureus [1]; over 2 µM in the test on Plasmodium falciparum; over 50 mg/L in the test on Klebsiella pneumoniae; over 50 mg/L with Escherichia coli; 2.3 mg/L (≈ 7 µM) in the test with Sporothrix schenckii. Moreover, the IC50 is 1.4 mg/L (≈ 4.26 µM) with Cryptococcus neoformans; 1.51 mg/L (≈ 4.6 µM) in the test with Candida albicans; 0.4 mg/L (≈ 1.22 µM) in the test on Staphylococcus aureus [3]; 0.3 mg/L (≈ 0.913 µM) in the test with Staphylococcus aureus [4]; over 50 mg/L with Candida parapsilosis. Also, the MIC was over 50 mg/L against Pseudomonas aeruginosa; 16.7 mg/L (≈ 50.8 µM) in the test on Staphylococcus aureus [1]; over 50 mg/L with Klebsiella pneumoniae; 2.9 mg/L (≈ 8.83 µM) in test [2]; over 50 mg/L against Escherichia coli; 3.5 mg/L (≈ 10.7 µM) in the test with Sporothrix schenckii. In addition, the MIC with Cryptococcus neoformans was 2.2 mg/L (≈ 6.7 µM); against Candida albicans, 1.54 mg/L (≈ 4.69 µM); against Staphylococcus aureus [3], 0.9 mg/L (≈ 2.74 µM); against Staphylococcus aureus [4], 0.4 mg/L (≈ 1.22 µM); against Candida parapsilosis, over 50 mg/L; against Aspergillus fumigatus it was 12.5 mg/L (≈ 38.1 µM).
Consider `Nc1ccccc1-n1sc2ccccc2c1=O`, for which the IC50 is over 50 mg/L in the test on Pseudomonas aeruginosa; over 50 mg/L in the test with Staphylococcus aureus [1]; over 2 µM in the test on Plasmodium falciparum; over 50 mg/L in the test on Klebsiella pneumoniae; over 50 mg/L with Escherichia coli; 5.7 mg/L (≈ 23.5 µM) in the test on Sporothrix schenckii. Besides, the IC50 is 1.9 mg/L (≈ 7.84 µM) in the test with Cryptococcus neoformans; 2.6 mg/L (≈ 10.7 µM) in the test on Candida albicans; over 50 mg/L in the test with Staphylococcus aureus [3]; over 50 mg/L in the test on Staphylococcus aureus [4]; over 50 mg/L in the test on Candida parapsilosis. In addition, the MIC is over 50 mg/L against Pseudomonas aeruginosa; over 50 mg/L in the test with Staphylococcus aureus [1]; over 50 mg/L against Klebsiella pneumoniae; 3.3 mg/L (≈ 13.6 µM) in test [2]; over 50 mg/L with Escherichia coli; 11.7 mg/L (≈ 48.3 µM) against Sporothrix schenckii. Moreover, the MIC in the test on Cryptococcus neoformans was 2.3 mg/L (≈ 9.49 µM); against Candida albicans, 4.3 mg/L (≈ 17.7 µM); in the test on Staphylococcus aureus [3], over 50 mg/L; in the test with Staphylococcus aureus [4], over 50 mg/L; in the test with Candida parapsilosis, over 50 mg/L; against Aspergillus fumigatus, 12.5 mg/L (≈ 51.6 µM).
With `COC(=O)[C@H](C)n1sc2ccccc2c1=O`, the IC50 in the test with Pseudomonas aeruginosa is over 50 mg/L; in the test on Staphylococcus aureus [1], 2 mg/L (≈ 8.43 µM); in the test on Plasmodium falciparum it was over 2 µM; in the test with Klebsiella pneumoniae, over 50 mg/L; in test [2] it was 11.4 mg/L (≈ 48 µM); with Escherichia coli it was over 50 mg/L. Besides, the IC50 turned out to be 2.9 mg/L (≈ 12.2 µM) with Sporothrix schenckii; 1.4 mg/L (≈ 5.9 µM) in the test with Cryptococcus neoformans; 1.9 mg/L (≈ 8.01 µM) with Candida albicans; 0.84 mg/L (≈ 3.54 µM) in the test with Staphylococcus aureus [3]; 6.4 mg/L (≈ 27 µM) in the test on Staphylococcus aureus [4]. The MIC against Pseudomonas aeruginosa is over 50 mg/L; against Staphylococcus aureus [1], 3 mg/L (≈ 12.6 µM); in the test on Klebsiella pneumoniae it was over 50 mg/L; in [2] it was 12 mg/L (≈ 50.6 µM); with Escherichia coli, over 50 mg/L; in the test on Sporothrix schenckii, 12.2 mg/L (≈ 51.4 µM). Also, the MIC came out at 2 mg/L (≈ 8.43 µM) against Cryptococcus neoformans; 2.7 mg/L (≈ 11.4 µM) against Candida albicans; 0.87 mg/L (≈ 3.67 µM) with Staphylococcus aureus [3]; 8.4 mg/L (≈ 35.4 µM) in the test on Staphylococcus aureus [4]; 12.5 mg/L (≈ 52.7 µM) against Candida parapsilosis; 25 mg/L (≈ 105 µM) in the test with Aspergillus fumigatus.
With `O=c1c2ccccc2sn1Cc1ccc2c(c1)OCO2`, the IC50 in the test with Pseudomonas aeruginosa is over 50 mg/L; with Staphylococcus aureus [1], 2.2 mg/L (≈ 7.71 µM); in the test with Plasmodium falciparum, over 2 µM; with Klebsiella pneumoniae it was over 50 mg/L; in the test with Escherichia coli, over 50 mg/L; with Sporothrix schenckii, 0.3 mg/L (≈ 1.05 µM). The IC50 with Cryptococcus neoformans is 0.8 mg/L (≈ 2.8 µM); with Candida albicans, 0.56 mg/L (≈ 1.96 µM); in the test with Staphylococcus aureus [3] it was 0.6 mg/L (≈ 2.1 µM); with Staphylococcus aureus [4], 1.9 mg/L (≈ 6.66 µM); in the test on Aspergillus fumigatus, 1.5 mg/L (≈ 5.26 µM). In addition, the MIC against Pseudomonas aeruginosa is over 50 mg/L; against Staphylococcus aureus [1] it was 2.6 mg/L (≈ 9.11 µM); against Klebsiella pneumoniae, over 50 mg/L; in [2], 1.5 mg/L (≈ 5.26 µM); against Escherichia coli, over 50 mg/L; with Sporothrix schenckii it was 0.5 mg/L (≈ 1.75 µM). Further, the MIC in the test on Cryptococcus neoformans is 0.8 mg/L (≈ 2.8 µM); against Candida albicans, 0.7 mg/L (≈ 2.45 µM); in the test on Staphylococcus aureus [3], 1 mg/L (≈ 3.5 µM); with Staphylococcus aureus [4], 2.5 mg/L (≈ 8.76 µM); against Candida parapsilosis, over 50 mg/L; against Aspergillus fumigatus it was 1.7 mg/L (≈ 5.96 µM).
For `COC(=O)[C@H](C(C)C)n1sc2ccccc2c1=O`, the IC50 in the test on Pseudomonas aeruginosa is over 50 mg/L; in the test on Staphylococcus aureus [1], 2.4 mg/L (≈ 9.05 µM); in the test on Plasmodium falciparum, over 2 µM; with Klebsiella pneumoniae it was over 50 mg/L; in test [2], 1.7 mg/L (≈ 6.41 µM); in the test with Escherichia coli it was over 50 mg/L. The IC50 in the test with Sporothrix schenckii worked out at 2.5 mg/L (≈ 9.42 µM); in the test with Cryptococcus neoformans it was 2.5 mg/L (≈ 9.42 µM); with Candida albicans, 1.2 mg/L (≈ 4.52 µM); in the test on Staphylococcus aureus [3] it was 0.82 mg/L (≈ 3.09 µM); in the test on Staphylococcus aureus [4] it was 2.6 mg/L (≈ 9.8 µM); with Candida parapsilosis it was 1.6 mg/L (≈ 6.03 µM). For the same compound, the MIC was over 50 mg/L against Pseudomonas aeruginosa; 2.9 mg/L (≈ 10.9 µM) against Staphylococcus aureus [1]; over 50 mg/L against Klebsiella pneumoniae; 2.4 mg/L (≈ 9.05 µM) in [2]; over 50 mg/L against Escherichia coli; 11.9 mg/L (≈ 44.8 µM) against Sporothrix schenckii. In addition, the MIC with Cryptococcus neoformans was 4.5 mg/L (≈ 17 µM); against Candida albicans it was 2.3 mg/L (≈ 8.67 µM); with Staphylococcus aureus [3], 0.97 mg/L (≈ 3.66 µM); against Staphylococcus aureus [4], 4.6 mg/L (≈ 17.3 µM); in the test on Candida parapsilosis, 3.1 mg/L (≈ 11.7 µM); in the test on Aspergillus fumigatus, 12.5 mg/L (≈ 47.1 µM).
Take `COC(=O)[C@H](CC(C)C)n1sc2ccccc2c1=O`: the IC50 in the test on Pseudomonas aeruginosa is over 50 mg/L; in the test with Staphylococcus aureus [1] it was 2.1 mg/L (≈ 7.52 µM); in the test with Plasmodium falciparum, over 2 µM; with Klebsiella pneumoniae it was over 50 mg/L; in test [2] it was 6.2 mg/L (≈ 22.2 µM); with Escherichia coli it was over 50 mg/L. Besides, the IC50 in the test with Sporothrix schenckii was 2.9 mg/L (≈ 10.4 µM); in the test on Cryptococcus neoformans, 8.6 mg/L (≈ 30.8 µM); in the test with Candida albicans it was 1.5 mg/L (≈ 5.37 µM); in the test on Staphylococcus aureus [3], 2.1 mg/L (≈ 7.52 µM); in the test with Staphylococcus aureus [4] it was 2.7 mg/L (≈ 9.66 µM); in the test with Candida parapsilosis, 2.4 mg/L (≈ 8.59 µM). In addition, the MIC in the test with Pseudomonas aeruginosa is over 50 mg/L; against Staphylococcus aureus [1], 3.5 mg/L (≈ 12.5 µM); in the test with Klebsiella pneumoniae, over 50 mg/L; in test [2] it was 11.4 mg/L (≈ 40.8 µM); against Escherichia coli, over 50 mg/L; in the test with Sporothrix schenckii it was 20.4 mg/L (≈ 73 µM). Further, the MIC against Cryptococcus neoformans was 10.5 mg/L (≈ 37.6 µM); with Candida albicans, 1.9 mg/L (≈ 6.8 µM); against Staphylococcus aureus [3], 3.5 mg/L (≈ 12.5 µM); with Staphylococcus aureus [4], 6.9 mg/L (≈ 24.7 µM); against Candida parapsilosis, 4.9 mg/L (≈ 17.5 µM); against Aspergillus fumigatus, over 50 mg/L.
Take `C[C@@H]1[C@H](O)[C@@H](C)/C=C/C=C/C=C/C=C/C=C/C=C/C=C/[C@H](O[C@@H]2O[C@H](C)[C@@H](O)[C@H](N)[C@@H]2O)C[C@@H]2O[C@](O)(C[C@@H](O)C[C@@H](O)[C@H](O)CC[C@@H](O)C[C@@H](O)CC(=O)O[C@H]1C)C[C@H](O)[C@H]2C(=O)O` [AMPHOTERICIN B]: the MIC is 0.25 mg/L (≈ 0.271 µM) in [2]; 0.25 mg/L (≈ 0.271 µM) with Sporothrix schenckii; 0.125 mg/L (≈ 0.135 µM) in the test with Cryptococcus neoformans; 0.016 mg/L (≈ 0.0173 µM) against Candida albicans; 0.016 mg/L (≈ 0.0173 µM) against Candida parapsilosis; 0.5 mg/L (≈ 0.541 µM) against Aspergillus fumigatus.
Turning to `CCn1cc(C(=O)O)c(=O)c2cc(F)c(N3CCNCC3)cc21` [NORFLOXACIN], the MIC in the test on Pseudomonas aeruginosa was over 50 mg/L; against Staphylococcus aureus [1] it was 0.39 mg/L (≈ 1.22 µM); in the test with Klebsiella pneumoniae, 0.78 mg/L (≈ 2.44 µM); with Escherichia coli it was 0.39 mg/L (≈ 1.22 µM); against Staphylococcus aureus [3], over 50 mg/L; against Staphylococcus aureus [4] it was 0.78 mg/L (≈ 2.44 µM).
For the compound GENTAMICIN, the MIC against Pseudomonas aeruginosa is over 50 mg/L; with Staphylococcus aureus [1], 6.25 mg/L; against Klebsiella pneumoniae, 0.78 mg/L; in the test with Escherichia coli, 6.25 mg/L; in the test on Staphylococcus aureus [3], over 50 mg/L; in the test on Staphylococcus aureus [4] it was 0.78 mg/L.
For `OC(Cn1cncn1)(Cn1cncn1)c1ccc(F)cc1F` [FLUCONAZOLE], the MIC in test [2] is over 32 mg/L; in the test on Sporothrix schenckii, 2 mg/L (≈ 6.53 µM); against Cryptococcus neoformans, 2 mg/L (≈ 6.53 µM); in the test on Candida albicans, 1 mg/L (≈ 3.27 µM); with Candida parapsilosis, 2 mg/L (≈ 6.53 µM); against Aspergillus fumigatus, over 32 mg/L.
